Out of some 220,000 compounds screened, about 390 (0.18%) were called active. Shown is part of a subset that was picked to be rich in actives. Values without a mark were called inactive.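 The calls were made as follows: active = activation above its plate's cutoff, the mean activation of test wells on that plate plus 3 SD (cut at about 19% in these data); inactive = the rest.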 Residues, ends and D or L forms follow the SMILES beside them. *: point of attachment. OPac = O=C(CO*)c1ccccc1; Bz = O=C(c1ccccc1)*
System: transient receptor potential cation channel N1 (TRPN1/NompC), Danio rerio
Experiment: zebrafish TRPN1 channel agonists, primary screen, cell-based, HEK293, calcium fluorescence (AID 1424);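 also: 0% = DMSO alone and 100% = 87 µM carbachol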
Conditions: HEK293 zebrafish TRPN1-YFP, Fluo-8 calcium fluorescence; at 3 µM; active compounds read high; 100% = response to 87 µM carbachol
Procedure, shortened: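 Material – zebrafish TRPN1-YFP in HEK293 cells · Doses – 3 µM single point · Schedule – dye 1 h 37 °C plus 30 min RT · Signal – Fluo-8 calcium fluorescence, excitation 470-495 nm, emission 515-575 nm · Read-out – % activation versus carbachol response · Control set – carbachol high, DMSO low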

First: Cn1cc(S(=O)(=O)NC(c2ccccc2)c2ccccc2)c(=O)n(C)c1=O
Second: O=C1NCC(=O)N(Cc2ccccc2)/C1=C/c1ccccc1
The activation of the first is higher: 1.45% for the first, 0.65% for the second.

Going from `COc1ccc(/C=N/NC(=O)C(C)N(c2ccc(OC)cc2)S(C)(=O)=O)cc1` (centres undefined) to `COc1ccc(-c2cn(-c3ccc(OC)cc3)c(=S)[nH]2)cc1`, the activation falls from 0.5% to -0.09%.

First: CC(C)(C)NC(=O)CN1CCC(NC(=O)C23CC4CC(CC(C4)C2)C3)CC1
Second: Cc1cc(OCC(=O)NC2CCN(C)CC2)ccc1[N+](=O)[O-]
The activation of the first is higher: 2.37% for the first, 1.92% for the second.

Going from `O=C(COC(=O)c1ccc(F)cc1F)Nc1ncccn1` to `O=C(COC(=O)c1ccco1)NCc1ccc(Cl)cc1`, the activation rises from -0.68% to 0.49%.

Going from `O=C(COc1ccccc1)N1CCN=C1SCc1cccc(F)c1` to `CSc1cccc(NC(=S)N(Cc2ccccc2)Cc2ccccn2)c1`, the activation falls from -0.02% to -0.2%.

Compared with `CC1Cc2ccccc2N1CC(=O)Nc1ccc(S(N)(=O)=O)cc1` (centres undefined), `CCOc1ccc(NC(=O)c2ccccc2NS(C)(=O)=O)cc1` is lower in activation: 1.19% for the first, 0.2% for the second.

First: Cc1c(Cl)cccc1NC(=O)Nc1ccc(C(=O)N2CCCC2)cc1
Second: O=C(CNCc1ccc(Cl)cc1)Nc1cccc(C(=O)O)c1
The activation of the first is lower: -0.96% for the first, 0.21% for the second.

First: Cc1nn(-c2cc(Cl)ccc2N)c(=O)c2ccccc12
Second: CC1=NN(Cc2ccccc2)C(=O)/C1=C/c1ccc(N(C)C)cc1
The activation of the first is higher: -1.21% for the first, -3.57% for the second.

Compared with `COc1ccc(N2C(=O)c3cccc4cccc(c34)C2=O)nn1`, `Cc1ccc(N2C(=O)S/C(=C/c3cn(C)c4ccccc34)C2=O)cc1` is higher in activation: -0.39% for the first, 1.3% for the second.

Going from `Cc1cc(=O)oc2cc(OCCC[n+]3ccccc3)ccc12` to `CC(C)(c1ccccc1)c1ccc(OCCN)cc1`, the activation rises from 0.59% to 2.87%.

Going from `CCOC(=O)c1c(C)oc(C)c(C(=O)OCC)c1=O` to `CCOC(=O)CC1C(=O)NCCN1C(=O)COc1ccc(Br)cc1C` (centres undefined), the activation falls from 1.29% to -0.63%.

Compared with `O=[N+]([O-])/C=C1\CCCCCN1`, `N#C/C(=C/c1cccc([N+](=O)[O-])c1)c1nnc2n1CCCCC2` is lower in activation: 3.32% for the first, 2.1% for the second.

First: COCc1cc(=O)[nH]c(SC)n1
Second: COc1cc(NC(=O)c2cccnc2SC)cc(OC)c1
The activation of the first is higher: 1.98% for the first, -0.29% for the second.

First: CCOC12CC(C)(C)CC(C)(CC3=C1C(=O)CC(C)(C)C3)C2 (centres undefined)
Second: CCOC(=O)C1(Cc2cccc(OC)c2)CCN(C(C)COC)CC1 (centres undefined)
The activation of the first is higher: 1.01% for the first, -0.77% for the second.

Compared with `CCOc1ccc(-n2c(O)c(/C=N/c3ccnn3Cc3ccncc3)c3ccccc3c2=O)cc1`, `COc1ccc(OCCCn2cccc2/C=C2/C(=N)N3OC(C)=CC3=NC2=O)cc1` is higher in activation: 0.39% for the first, 1.04% for the second.

Compared with `Cc1cc(C)n(Cc2cnc(N3CCOCC3)s2)n1`, `Cc1ccc(S(=O)(=O)N2CCOCC2)cc1NC(=O)CSc1nnc(N)s1` is higher in activation: 0.48% for the first, 0.64% for the second.

First: CNC(=O)c1ccsc1NC(=O)c1ccc(S(=O)(=O)N2CCOCC2)cc1
Second: Cc1ccc(N2CCN(S(=O)(=O)c3ccc(F)cc3)CC2)c(C)c1
The activation of the first is higher: 2.83% for the first, -1.18% for the second.

First: CC1=NN(c2cccc(Cl)c2)C(=O)C12CC(C)=C(C)CS2 (centres undefined)
Second: Cc1cc(C)n(C(=O)CCNC(=O)c2ccccc2Cl)n1
The activation of the first is lower: -0.78% for the first, 0.31% for the second.

First: O=C1CC(N2CCN(c3ccc(F)cc3)CC2)C(=O)N1c1ccccc1 (centres undefined)
Second: CC(C)OC(=O)CN1CCN(c2ccc(Cl)cc2)CC1
The activation of the first is lower: 0.96% for the first, 4.98% for the second.

First: CC(C)c1ccc(NC(=S)NC2CC3C=CC2C3)cc1 (centres undefined)
Second: CCC(C(=O)Nc1ccc2c(c1)OCCO2)c1ccccc1 (centres undefined)
The activation of the first is higher: 1.72% for the first, -0.31% for the second.

Compared with `CCCCCCCCCOC1OC(CO)C(O)C(O)C1NC(C)=O` (centres undefined), `CC#CC[N+](C)(C)CCCCCC` is lower in activation: 1.72% for the first, -0.58% for the second.

First: O=C(CNC(=O)c1ccccc1)NCC(=O)OCC(=O)c1ccccc1 (Bz-Gly-Gly-OPac)
Second: CCC(C(=O)OCC(=O)Nc1ccc(C(=O)Nc2ccc(OC)cc2)cc1)c1ccccc1 (centres undefined)
The activation of the first is lower: 1.5% for the first, 2.79% for the second.

Compared with `Cc1occc1C(=O)Nc1nnc(-c2ccncc2)s1`, `Cc1ccc(C(=O)Nc2nnc(-c3ccncc3)s2)o1` is higher in activation: 0.89% for the first, 1.91% for the second.

Compared with `O=C(NN=C1CCC(=NNC(=O)c2cccnc2)CC1)c1cccnc1`, `O=C(Nc1nncs1)c1ccccc1NS(=O)(=O)c1cccs1` is lower in activation: 1.24% for the first, -0.5% for the second.

Compared with `COC(=O)c1ccccc1NC(=O)c1ccccc1NS(C)(=O)=O`, `C=CCNC(=O)c1ccccc1NC(=O)c1ccc(Cl)c(S(=O)(=O)Nc2cccc(C)c2C)c1` is higher in activation: -1.95% for the first, 1.27% for the second.

First: C=C(C)CNC(=S)N/N=C/c1ccccc1OCC(=O)O
Second: COc1cc(/C=N\Nc2nc(-c3cccs3)c(NC(C)=O)s2)ccc1O
The activation of the first is higher: 1.26% for the first, 0.7% for the second.

Compared with `Cc1ccc2cc(CN(c3ccc(C)c(C)c3)S(C)(=O)=O)c(=O)[nH]c2c1`, `COc1ccc(C(C)=O)cc1COc1ccc(Cl)c(C)c1` is lower in activation: 1.62% for the first, 0.81% for the second.

Going from `COCCN(Cc1nc(-c2ccc(C(F)(F)F)cc2)no1)C(C)C` to `CC(CNS(=O)(=O)c1ccc(Br)cc1)CN(C)C` (centres undefined), the activation falls from 0.76% to 0.45%.

Compared with `O=C(CCNC(=O)Cn1ccc2ccccc2c1=O)NCCC1=CCCCC1`, `O=C(NCCc1c[nH]c2ccccc12)C(=O)NCC1CCCO1` (centres undefined) is higher in activation: -0.5% for the first, 0.46% for the second.

Going from `COc1ccc(OC)c(-c2c(=O)n(OCc3ccccc3Br)c3ccccc3[n+]2[O-])c1` to `CC1CN(CCCOc2ccccc2-c2ccccc2)CC(C)O1` (centres undefined), the activation rises from -1.72% to -1.64%.

Going from `Cc1cccn2c(=O)c(/C=C3\SC(=S)N(CC(C)C)C3=O)c(NCCCOC(C)C)nc12` to `CCN1CCN(CCNC(=O)c2ccc(/C=C3/Sc4ccccc4N(Cc4cccc(C)c4)C3=O)cc2)CC1`, the activation rises from 1.73% to 4.77%.

Going from `N#C/C(=C/c1ccc(-c2ccccc2[N+](=O)[O-])o1)C(=O)NCCN1CCCCC1` to `COC(=O)c1cc(NC(=O)Cc2ccccc2[N+](=O)[O-])ccc1Cl`, the activation rises from -2.16% to -1.23%.

First: COCCCNC(=O)CNC(=S)N(Cc1cc(OC)c(OC)c(OC)c1)C1CCCC1
Second: CCOc1cc2[nH]c(=O)n(Cc3ccc(C(=O)NCCCN4CCCC4=O)cc3)c(=O)c2cc1OCC
The activation of the first is higher: 0.25% for the first, -0.57% for the second.

Going from `Cn1nnnc1-c1cc(Cl)cc(Cl)c1` to `COc1cc(OC)c(-n2c(C)cc(C=O)c2C)cc1Cl`, the activation falls from -0.59% to -1.14%.

First: CCN1/C(=C/C(=S)Nc2ccccc2)Sc2ccccc21
Second: O=C(NCC(c1cccs1)N1CCOCC1)c1cc(-c2ccccn2)nc2ccccc12 (centres undefined)
The activation of the first is lower: -1.89% for the first, 1.98% for the second.

Compared with `CC(C)(C)C(=O)CSc1nc2ccccc2o1`, `CC(C)(C)c1cnnn1-c1ccc([N+](=O)[O-])cc1` is higher in activation: -0.66% for the first, 1.54% for the second.

Compared with `O=C(c1snnc1-c1ccccc1)N1CCOCC1`, `CC1C(=O)NC(=O)C1c1ccccc1` (centres undefined) is higher in activation: -0.06% for the first, 0.95% for the second.

Compared with `CC(=O)Nc1ccc(S(=O)(=O)Nc2ccc(-c3ccc4nnc(C)n4n3)cc2)cc1`, `Cc1ccc2[nH]cc(CCNC(=O)c3ccc([N+](=O)[O-])cc3)c2c1` is lower in activation: 0.58% for the first, -0.48% for the second.

Compared with `CN=C1C=C/C(=N/N=c2\ccn(O)cc2C)C=C1C`, `CCOc1cc(/C=C2/C(=N)N3OC(C)=CC3=NC2=O)ccc1OC` is higher in activation: -3.14% for the first, -0.5% for the second.

Going from `CONc1nc2nonc2nc1NOC` to `COc1cc(/C=C(\C#N)c2nc3c(s2)CC(C)CC3)ccc1O` (centres undefined), the activation rises from 2.6% to 9.23%.

First: Cc1cc(C)c(OCCN2CC(C)OC(C)C2)c(Br)c1 (centres undefined)
Second: CN1CCN(c2cc3c(cc2F)c(=O)c(C(=O)O)cn3CCF)CC1
The activation of the first is lower: -2.75% for the first, 1.93% for the second.

Going from `CC(C[N+](C)(C)C)OC(N)=O` (centres undefined) to `O=C(N1CCCCC1)N1CCN(C(=O)N2CCCCC2)CC1`, the activation rises from 0.21% to 1.43%.

In the case of `Cc1nn(C)cc1N1C(=O)c2cccc3c(N)ccc(c23)C1=O`, the activation is reported as 23.7% (active).
For `Cc1ccc(N2C(=O)CC(N3CCSCC3)C2=O)c(C)c1` (centres undefined), the activation was 40.3% (active).
`Cc1ccc(NC(=O)Nc2nnc(-c3ccncc3)s2)cc1` was tested, and the activation was 20.7% (active).
With `COC(=O)c1ccc(NC(=O)c2ccccc2NS(=O)(=O)c2ccccc2)cc1` the activation was 19.8% (active).
In the case of `COc1cc(NC(=O)c2ccccc2NS(=O)(=O)c2ccc(Cl)s2)cc(OC)c1`, the activation is reported as 21% (active).
For `CCOC(=O)CC1C(=O)NCCN1c1nc2c(C)cccn2c(=O)c1/C=C1\SC(=S)N(C(C)CC)C1=O` (centres undefined), the activation was 23.3% (active).
For `N#C/C(=C/c1ccc(N2CCCCC2)o1)C(=O)NCCc1c[nH]c2ccccc12`, the activation was 29.5% (active).
For `CCN1/C(=C\c2ccc3ccccc3[n+]2CC)Sc2cc(C)ccc21`, the activation was 38.4% (active).
With `CCN1/C(=C/c2ccc3ccc(C)cc3[n+]2CC)Sc2ccccc21` the activation was 30.7% (active).
In the case of `COc1cc(OC)c(-n2cc(-c3ccc(Cl)cc3)[nH]c2=O)cc1Cl`, the activation is reported as 32.6% (active).
With `CCC(C(=O)Nc1ccc(C(C)C)cc1)c1ccccc1` (centres undefined) the activation was 29% (active).
For `CN(C)c1ccc(/C=C2\NC(=S)N(Cc3ccccc3)C2=O)cc1`, the activation was 30.3% (active).
In the case of `CCOc1cc(/C=C(\C#N)c2nc(-c3cccs3)c(NC(C)=O)s2)ccc1O`, the activation is reported as 26.9% (active).
`CC(=O)OC(C)C[N+](C)(C)C` (centres undefined) was tested, and the activation was 51% (active).
With `CC1=CC2=NC(=O)/C(=C/c3coc4ccccc4c3=O)C(=N)N2O1` the activation was 35.5% (active).

From PubChem BioAssay AID1424 (The Scripps Research Institute Molecular Screening Center, 2008)
